Source: ChEMBL document CHEMBL4011643, “Triaryl Benzimidazoles as a New Class of Antibacterial Agents against Resistant Pathogenic Microorganisms” (J Med Chem, 2017)
Values after ≈ are worked out from the molar mass of the structure shown. Active and inactive are the calls of the source. The rule behind the calls is not given here.

Key:
Klebsiella pneumoniae [1] = assay: Antibacterial activity against Klebsiella pneumoniae NCTC 13368 after 20 hrs in the presence of Pa-beta-N and magnesium ions by broth microdilution method; type: functional; details: NCTC 13368, 20 h
Outline: (§1)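 Broth microdilution in Tryptic Soy Broth, done in triplicate. Growth was read as OD600 after 20 h. MIC is the lowest drug concentration giving OD600 below 0.1.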

Acinetobacter baumannii [2] = assay: Antibacterial activity against Acinetobacter baumannii AYE after 20 hrs in the presence of Pa-beta-N and magnesium ions by broth microdilution method; type: functional; outline: as §1
Klebsiella pneumoniae [3] = assay: Antibacterial activity against Klebsiella pneumoniae NCTC 13368 after 20 hrs by broth microdilution method; type: functional; details: NCTC 13368, 20 h; outline: as §1
Klebsiella pneumoniae [4] = assay: Antibacterial activity against Klebsiella pneumoniae M6 after 20 hrs in the presence of PMBN by broth microdilution method; type: functional; details: M6, 20 h; outline: as §1
Klebsiella pneumoniae [5] = assay: Antibacterial activity against Klebsiella pneumoniae NCTC 13368 after 20 hrs in the presence of PMBN by broth microdilution method; type: functional; details: NCTC 13368, 20 h; outline: as §1
Klebsiella pneumoniae [6] = assay: Antibacterial activity against Klebsiella pneumoniae M6 after 20 hrs in the presence of Pa-beta-N and magnesium ions by broth microdilution method; type: functional; details: M6, 20 h; outline: as §1
Acinetobacter baumannii [7] = assay: Antibacterial activity against Acinetobacter baumannii AYE after 20 hrs by broth microdilution method; type: functional; outline: as §1
Pseudomonas aeruginosa [8] = assay: Antibacterial activity against Pseudomonas aeruginosa PAO1 after 20 hrs in the presence of PMBN by broth microdilution method; type: functional; details: PAO1, 20 h; outline: as §1
Acinetobacter baumannii [9] = assay: Antibacterial activity against Acinetobacter baumannii ATCC 17978 after 20 hrs in the presence of Pa-beta-N and magnesium ions by broth microdilution method; type: functional; details: ATCC 17978, 20 h; outline: as §1
Pseudomonas aeruginosa [10] = assay: Antibacterial activity against Pseudomonas aeruginosa NCTC 13437 after 20 hrs by broth microdilution method; type: functional; details: NCTC 13437, 20 h; outline: as §1
Staphylococcus aureus [11] = assay: Antibacterial activity against methicillin-resistant Staphylococcus aureus MRSA252 after 20 hrs by broth microdilution method; type: functional; details: MRSA252, 20 h
Outline: (§2)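 Broth microdilution in Tryptic Soy Broth; growth read as OD600 after 20 h. MIC taken as the lowest drug concentration giving OD600 below 0.1. Run in triplicate.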

Klebsiella pneumoniae [12] = assay: Antibacterial activity against Klebsiella pneumoniae M6 after 20 hrs by broth microdilution method; type: functional; details: M6, 20 h; outline: as §1
Enterococcus faecalis [13] = assay: Bactericidal activity against vancomycin-resistant Enterococcus faecalis NCTC 12201 at 4 times MIC after 24 hrs by Miles Misra dilution method; type: functional
Outline: (§3)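 Flasks of TSB inoculated at ~10^6 cfu/mL, compound added at 4 × MIC, shaken at 200 rpm and 37 °C. Samples taken at 1, 2, 4, 6 and 24 h and plated by Miles Misra dilution for CFU/mL. Bactericidal means a loss of >3 log CFU/mL. Three independent repeats, error bars SD.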

Acinetobacter baumannii [14] = assay: Antibacterial activity against Acinetobacter baumannii AYE after 20 hrs in the presence of PMBN by broth microdilution method; type: functional; outline: as §1
Pseudomonas aeruginosa [15] = assay: Antibacterial activity against Pseudomonas aeruginosa PAO1 after 20 hrs in the presence of Pa-beta-N and magnesium ions by broth microdilution method; type: functional; details: PAO1, 20 h; outline: as §1
Enterococcus faecalis [16] = assay: Antibacterial activity against vancomycin-sensitive Enterococcus faecalis NCTC 775 after 20 hrs by broth microdilution method; type: functional; details: NCTC 775, 20 h; outline: as §1
Enterococcus faecalis [17] = assay: Antibacterial activity against vancomycin-resistant Enterococcus faecalis NCTC 12201 after 20 hrs by broth microdilution method; type: functional; details: NCTC 12201, 20 h; outline: as §2
Pseudomonas aeruginosa [18] = assay: Antibacterial activity against Pseudomonas aeruginosa PAO1 after 20 hrs by broth microdilution method; type: functional; details: PAO1, 20 h; outline: as §1
Acinetobacter baumannii [19] = assay: Antibacterial activity against Acinetobacter baumannii ATCC 17978 after 20 hrs in the presence of PMBN by broth microdilution method; type: functional; details: ATCC 17978, 20 h; outline: as §1
Enterococcus faecalis [20] = assay: Bactericidal activity against vancomycin-resistant Enterococcus faecalis NCTC 12201 assessed as time required to kill bacteria by >6 log10CFU/ml at 4 times MIC by Miles Misra dilution method; type: functional; outline: as §3
[21] = Stabilization of FAM/TAMRA-labeled AT-rich DNA duplex (unknown origin) assessed as change in melting temperature at 1 uM by FRET-based assay
Outline: (§4)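 FRET melting of a FAM/TAMRA-labelled AT-rich oligonucleotide, 400 nM working solution in 50 mM potassium, 50 mM cacodylate, pH 7.4. DNA was annealed at 85 °C for 6 min, then held at 25 °C for 5 h, and mixed 1:1 with sample. Fluorescence was read every 0.5 °C from 30 to 100 °C, with a 30 s hold per step. ΔTm is measured against the blank, in triplicate.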

Pseudomonas aeruginosa [22] = assay: Antibacterial activity against Pseudomonas aeruginosa NCTC 13437 after 20 hrs in the presence of PMBN by broth microdilution method; type: functional; details: NCTC 13437, 20 h; outline: as §1
Enterococcus faecium = assay: Antibacterial activity against vancomycin-resistant Enterococcus faecium NCTC 12204 after 20 hrs by broth microdilution method; type: functional; details: NCTC 12204, 20 h; outline: as §2
Staphylococcus aureus [23] = assay: Antibacterial activity against methicillin-resistant Staphylococcus aureus EMRSA-15 after 20 hrs by broth microdilution method; type: functional; details: EMRSA-15, 20 h; outline: as §2
Staphylococcus aureus [24] = assay: Antibacterial activity against methicillin-sensitive Staphylococcus aureus ATCC 9144 after 20 hrs by broth microdilution method; type: functional; details: ATCC 9144, 20 h; outline: as §1
Pseudomonas aeruginosa [25] = assay: Antibacterial activity against Pseudomonas aeruginosa NCTC 13437 after 20 hrs in the presence of Pa-beta-N and magnesium ions by broth microdilution method; type: functional; details: NCTC 13437, 20 h; outline: as §1
[26] = Stabilization of FAM/TAMRA-labeled AT-rich DNA duplex (unknown origin) assessed as change in melting temperature at 5 uM by FRET-based assay; outline: as §4
Staphylococcus aureus [27] = assay: Bactericidal activity against methicillin-resistant Staphylococcus aureus EMRSA-15 assessed as time required to kill bacteria by >6 log10CFU/ml at 4 times MIC by Miles Misra dilution method; type: functional; outline: as §3
Acinetobacter baumannii [28] = assay: Antibacterial activity against Acinetobacter baumannii ATCC 17978 after 20 hrs by broth microdilution method; type: functional; details: ATCC 17978, 20 h; outline: as §1
[29] = Cytotoxicity against human HeLa cells assessed as cell viability at 25 uM after 24 hrs by MTT assay; type: cell-based; details: read-out: Activity
Outline: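 HeLa cells, 10000 per well, were grown at 37 °C in 5% CO2 and allowed to settle for 24 h. Compound was then added in triplicate for 24 h of continuous exposure. Viability was read by MTT colorimetry, with absorbance at 570 nm.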

Which MIC (Klebsiella pneumoniae [1]) does the source give for `Cc1nc2ccc(C(=O)Nc3cccc(-c4ccc(-n5c(C)nc6cc(C(=O)NCCN(C)C)ccc65)nc4)c3)cc2[nH]1` here?
Its MIC is greater than 32 µg/mL.

And the MIC (Acinetobacter baumannii [2])?
Its MIC is greater than 32 µg/mL.

What about the MIC (Klebsiella pneumoniae [3]) of the same compound?
Its MIC is greater than 32 µg/mL.

What about the MIC (Klebsiella pneumoniae [4]) of the same compound?
The MIC was 16 µg/mL.

What about the MIC (Klebsiella pneumoniae [5]) of the same compound?
The MIC was greater than 32 µg/mL.

And the MIC (Klebsiella pneumoniae [6])?
The MIC was greater than 32 µg/mL.

What about the MIC (Acinetobacter baumannii [7]) of the same compound?
Its MIC is greater than 32 µg/mL.

And the MIC (Pseudomonas aeruginosa [8])?
The MIC was greater than 32 µg/mL.

And the MIC (Acinetobacter baumannii [9])?
The MIC was 32 µg/mL.

What about the MIC (Pseudomonas aeruginosa [10]) of the same compound?
The MIC was greater than 32 µg/mL.

And the MIC (Staphylococcus aureus [11])?
Its MIC is 8 µg/mL (≈ 14 µM).

What about the MIC (Klebsiella pneumoniae [12]) of the same compound?
Its MIC is greater than 32 µg/mL.

And the Activity (Enterococcus faecalis [13])?
The Activity was “inactive”.

What about the MIC (Acinetobacter baumannii [14]) of the same compound?
The MIC was 32 µg/mL.

What about the MIC (Pseudomonas aeruginosa [15]) of the same compound?
The MIC was greater than 32 µg/mL.

And the MIC (Enterococcus faecalis [16])?
Its MIC is 4 µg/mL (≈ 6.98 µM).

And the MIC (Enterococcus faecalis [17])?
The MIC was 1 µg/mL (≈ 1.75 µM).

What about the MIC (Pseudomonas aeruginosa [18]) of the same compound?
Its MIC is greater than 32 µg/mL.

What about the MIC (Acinetobacter baumannii [19]) of the same compound?
Its MIC is 32 µg/mL.

What about the Time (Enterococcus faecalis [20]) of the same compound?
Its Time is 4 h.

What about the deltaTm [21] of the same compound?
The deltaTm was 0.2 °C.

What about the MIC (Pseudomonas aeruginosa [22]) of the same compound?
Its MIC is greater than 32 µg/mL.

What about the MIC (Enterococcus faecium) of the same compound?
The MIC was 2 µg/mL (≈ 3.49 µM).

And the MIC (Staphylococcus aureus [23])?
The MIC was 2 µg/mL (≈ 3.49 µM).

What about the MIC (Staphylococcus aureus [24]) of the same compound?
The MIC was 2 µg/mL (≈ 3.49 µM).

And the MIC (Pseudomonas aeruginosa [25])?
The MIC was greater than 32 µg/mL.

What about the deltaTm [26] of the same compound?
Its deltaTm is 0.9 °C.

And the Time (Staphylococcus aureus [27])?
Its Time is 4 h.

And the MIC (Acinetobacter baumannii [28])?
Its MIC is greater than 32 µg/mL.

What about the viability at 24 h, 25 µM [29] of the same compound?
The viability at 24 h, 25 µM was greater than 98%.
